# Screens as filed in PubChem.
# This is a sample that favours compounds with a hit; in the whole collection about 3.7% have one here.
# Granule exo inh: lytic granule exocytosis inhibition; TALL-104 LAMP-1 surface exposure, flow cytometry; cells stimulated with thapsigargin and PMA; actives 0.66% (n = 360,000); AID 651702; inhibition, % at 10 µM;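 active = inhibition above about 55%, limit read from the data; inconclusive = no clear call, values can overlap the other calls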
# MC4R ag barr: human MC4R agonism via beta-arrestin; P32245; activation, % at 8.9 µM; U2OS MC4R beta-arrestin complementation, luminescence; percent of melanotan II response, DMSO zero; actives 0.98% (n = 360,000);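 active = activation above a per-plate cutoff, the mean activation of sample wells on that plate plus 3 SD, cut at about 8% in these data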
# Target sequence (P32245 whole entry, looked up): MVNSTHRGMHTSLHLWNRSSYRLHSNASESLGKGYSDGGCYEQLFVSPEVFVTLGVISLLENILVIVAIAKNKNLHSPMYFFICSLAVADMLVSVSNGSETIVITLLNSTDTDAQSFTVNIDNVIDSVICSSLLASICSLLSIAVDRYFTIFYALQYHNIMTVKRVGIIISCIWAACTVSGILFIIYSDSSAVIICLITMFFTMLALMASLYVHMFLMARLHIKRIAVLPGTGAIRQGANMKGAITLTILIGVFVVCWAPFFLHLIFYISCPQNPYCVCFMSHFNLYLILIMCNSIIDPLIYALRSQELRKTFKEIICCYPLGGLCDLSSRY
# EBI2 antag: EBI2 (human) antagonism; actives 0.81% (n = 360,000); inhibition, % at 5 µM; P32249; EBI2 beta-arrestin recruitment, luminescence, 7a,25-OHC stimulated; in the data active = inhibition above about 38%;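 also: enzyme fragment complementation signal reports receptor beta-arrestin coupling in cells; 0% = agonist plus DMSO wells and 100% = wells without agonist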
# Myeloid diff 2: compounds promoting myeloid differentiation | calls only at 10 µM | ER-HoxA9 myeloid progenitors, lysozyme-GFP differentiation, flow cytometry | actives 1% (n = 360,000);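 active = normalized GFP-positive differentiation at or above the plate's own cutoff, the solvent-only control mean plus 3 SD; inconclusive = no clear call, values can overlap the other calls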;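 also: cells exposed to compound for four days before flow analysis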
# MC4R antag cAMP: human MC4R antagonism in cAMP assay; MC4R-expressing cells, MTII-stimulated cAMP, LANCE TR-FRET; inhibition, % at 6.5 µM; actives 0.48% (n = 360,000); AID 540295;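 active = inhibition above its plate's cutoff, the mean of tested wells on that plate plus 3 SD, cut at about 29% in these data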;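 also: 0% = Melanotan II alone and 100% = Melanotan II plus saturating MCL0020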
#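 Test system: U2OS cells stably expressing human melanocortin 4 receptor (MC4R); also added: Melanotan II challenge; compound: 6.5 µM single dose; timing: 30-min compound preincubation, 1-h Melanotan II challenge, 1-h detection, room temperature; signal: Eu-cAMP/anti-cAMP TR-FRET, emission 671 nm; repeats: one well per compound, no replicates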
# Numbers without * were called inactive; i = inactive; u = inconclusive; x = not tested or not shown; + = active, no number; ! = not active in a repeat.
SMILES,Granule exo inh,MC4R ag barr,EBI2 antag,Myeloid diff 2,MC4R antag cAMP
Cc1ccc(SCc2c(C(=O)N/N=C/c3ccc4c(c3)OCO4)nnn2-c2nonc2N)cc1,79*,0,12,i,2
COc1cccc(/C=N/NC(=O)C(=O)Nc2ccccc2OC(F)(F)C(F)F)c1O,-3,-3,8,+,-4
O=C(O)CCS(=O)(=O)c1nc(-c2cccs2)cc(C(F)(F)F)n1,9,-1,-3,i,5
CC(=O)c1cccc(NC(=S)NC(=O)c2ccc(Br)cc2)c1,-2,8.5*,-9,i,8
O=C(CCN1C(=O)C2CC=CCC2C1=O)Nc1cccc(Cl)c1 (stereo not drawn),-3,-2,-4,i,2
CCOC(=O)c1c(NC(=O)COc2ccccc2C#N)sc2c1CC(C)(C)NC2(C)C,57*,-1,-33,i,2
C=CCc1cccc(/C=N/NC(=O)C(C)Nc2ccc(C)cc2)c1O (stereo not drawn),0,6,41*,i,-2
Cc1cc(NC(=O)CSc2nnc(-c3c[nH]c4ccccc34)n2-c2ccc(Cl)cc2)no1,-2,12*,6,i,6
COC(=O)CSc1nnc(-c2ccccc2OC)o1,4,-1,1,i,5
O=C(CSc1ccc(F)cc1)NCC1(N2CCOCC2)CCCCC1,-6,-1,1,i,7
COC(=O)c1ccc(CN2C(=O)NC3(CCC(C)CC3)C2=O)cc1 (stereo not drawn),3,-2,0,i,-1
O=S(=O)(NC1CC1)c1ccc(S(=O)(=O)N2CCCC3(CCCCC3)C2)cc1,0,9.8*,5,i,10
Cc1ccc(O)c([C@H](CCN(C(C)C)C(C)C)c2ccccc2)c1,-2,0,5,+!,5
OC(Cc1ccccc1)c1ncc(-c2ccc3ccccc3c2)[nH]1 (stereo not drawn),1,0,-4,i,-3
COc1ccc(-c2c(C)nc(N)nc2-c2ccc(OCc3ccc(C)cc3)cc2O)cc1OC,15,9.6*,37,i,4
O=C(CSc1ccccc1)Nc1ccc(-c2nc3ccccc3[nH]2)cc1,-1,11*,-1,i,13
Cc1cccc(NC(=O)CCN2C(=O)c3ccccc3S2(=O)=O)c1C,2,0,-7,i,5
CCc1nc2c(OCCC3CCCCC3)cccn2c1N(C=O)Cc1ccccc1,4,-2,19,i,3
O=C(Nc1cccc([N+](=O)[O-])c1)c1ccc(CSc2ccccc2)cc1,4,15*,12,i,4
Cc1oc(C)c2c(=O)ccc3c(c12)OC(N)=C(C#N)C3c1ccccc1Cl (stereo not drawn),0,-2,-5,+,0
CN(C)c1ccc(C(=O)N=c2sccn2C)cc1[N+](=O)[O-],-2,-4,-2,i,-1
COc1ccc(NC(=O)c2cccc3ccccc23)cc1,9,-2,3,i,-6
Cc1cc(CNC(=O)Cn2nc(C)c([N+](=O)[O-])c2C)c2ccccc2n1,58*,-1,-12,x,-9
CCCNC(=O)c1cc2c(c(-c3cccc(-c4ccc(F)cc4)c3)n1)[C@@H](CCO)N(S(=O)C(C)(C)C)C2 (stereo partly drawn),1,x,-7,i,x
COc1ccc(C2Nc3ccccc3C(=O)N2c2ccc(F)cc2)cc1CSc1ccccn1 (stereo not drawn),1,33*,12,i,-3
SMILES,Granule exo inh,MC4R ag barr,EBI2 antag,Myeloid diff 2,MC4R antag cAMP
O=C(N/N=C/c1ccncc1)c1cccc(S(=O)(=O)Nc2ccc(Cl)cc2)c1,1,-1,-9,+,8
CC(=O)N(/N=C1\Sc2ccccc2C1=O)c1ccccc1C,-6,-3,27,i,-7
c1ccc2sc(-n3cc(C4CCCCC4)nn3)nc2c1,-6,x,29,i,x
COc1ccc(NS(=O)(=O)c2cccc(C(=O)N3CCN(S(=O)(=O)c4ccccc4)CC3)c2)cc1,-6,-1,0,i,7
O=Cc1cnc2ccccc2c1-c1ccccc1,80*,1,5,i,-6
COc1ccc(C)cc1S(=O)(=O)N1CCCC(C(=O)NC2CC2)C1 (stereo not drawn),4,-1,9,x,6
CC(Oc1ccc(F)cc1)C(O)CCN(C)C (stereo not drawn),-2,-2,-1,i,8
Cc1cc(Cl)ccc1NNC(N)=S,62*,0,5,i,0
O=C1COc2ccc(C(=O)COC(=O)Cc3ccc(Cl)cc3)cc2N1,-7,0,-3,i,17
Cc1ccc(Cn2c(SCC(=O)Nc3cc(C)on3)nc3ccccc3c2=O)cc1,1,8.8*,19,i,-8
O=c1[nH]c(CN2CCCCC2)nc2ccccc12,-1,-1,-13,i,-1
O=C(CSc1ccc([N+](=O)[O-])cc1)Nc1nnc(C2CC2)s1,6,0,0,i,8
CCCc1ccc(OCc2ccc(C(=O)N/N=C/c3cccnc3)o2)cc1,-1,0,6,+,0
COc1cccc(CC(NC(C)=O)C(=O)NC2CCN(C(=O)C3CC3)CC2)c1OC (stereo not drawn),2,1,-8,i,27
COc1cc(C(=O)NCCC(c2ccccc2)c2ccccc2)cc(OC)c1OC,10,-1,8,i,-14
CC(=O)c1ccc(N2CCN(C(=O)/C=C/c3cccs3)CC2)cc1,-2,-1,15,i,-13
O=C(O)CCN1CCc2ccccc2C1c1cccs1 (stereo not drawn),-4,-2,-14,i,2
COc1ccc(C(=O)Nc2ccnn2C2CCN(C(C)CSC)CC2)cc1 (stereo not drawn),-6,-2,0,i,2
N=c1c[n+](N2CCOCC2)[n-]o1,-4,0,-4,i,31*
CC1=C(C)/C(=N\OS(=O)(=O)c2ccccc2)C=CC1=O,97*,0,16,x,23
Cc1ccc(/C=N/NC(=O)c2nnn(-c3nonc3N)c2CSc2ccccc2)cc1,4,8,14,i,-1
c1ccc(CC[C@@H]2CC[C@@H](CCc3ccccc3)N2)cc1,1,8.4*,4,i,-2
CCN1CCN(Cc2ccc(NC(=O)c3ccc(C)c(NC(=O)N4CCNC4=O)c3)cc2C(F)(F)F)CC1,-10,0,-1,+!,10
CCCc1c(C(=O)N/N=C/c2ccc3c(c2)OCO3)nnn1-c1nonc1N,1,-2,-11,i,-3
Cc1cc(NC(=O)CSc2c(C)[nH]c3ccccc23)no1,-2,0,-5,+,1
CC1CCC/C(=C\Nc2ccc(O)cc2)C1=O (stereo not drawn),-1,2,3,+,4
